Hits are enriched below; roughly 2.8% of the tested compounds scored in any of these assays.
ABHD4 inh – inhibits mouse alpha/beta hydrolase domain 4. Q8VD66. purified mABHD4, FP-Rh probe fluorescence polarization. inhibition, % at 8.92 µM. 370,000 tested, 0.54% active;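 active = inhibition exceeding the mean over every tested compound plus 3 SD, cut at about 30% in these data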
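Assay system: Wild-type mouse ABHD4 protein | Medium: HEPES pH 7.0 buffer, 150 mM NaCl, 0.01% Pluronic F-127 | Incubation: Enzyme–compound pre-incubation 45 min, then probe 60 min, both 25 °C | Technique: Fluorescence polarization with parallel and perpendicular emission, 525/598 nm | Evaluation: % inhibition of FP-Rh probe binding versus controls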
pPAFAH FP inh – inhibitors of human plasma PAF acetylhydrolase (pPAFAH); AID 463082; recombinant pPAFAH, FP-rhodamine probe fluorescence polarization; 330,000 tested, 1.5% active; inhibition, % at 3.39 µM; Q13093;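 active = inhibition above the mean inhibition across the screen plus 3 SD, cut at about 25% in these data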;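 also: inhibitors block binding of the rhodamine activity-based probe so polarization drops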
Target sequence (Q13093 whole entry, looked up): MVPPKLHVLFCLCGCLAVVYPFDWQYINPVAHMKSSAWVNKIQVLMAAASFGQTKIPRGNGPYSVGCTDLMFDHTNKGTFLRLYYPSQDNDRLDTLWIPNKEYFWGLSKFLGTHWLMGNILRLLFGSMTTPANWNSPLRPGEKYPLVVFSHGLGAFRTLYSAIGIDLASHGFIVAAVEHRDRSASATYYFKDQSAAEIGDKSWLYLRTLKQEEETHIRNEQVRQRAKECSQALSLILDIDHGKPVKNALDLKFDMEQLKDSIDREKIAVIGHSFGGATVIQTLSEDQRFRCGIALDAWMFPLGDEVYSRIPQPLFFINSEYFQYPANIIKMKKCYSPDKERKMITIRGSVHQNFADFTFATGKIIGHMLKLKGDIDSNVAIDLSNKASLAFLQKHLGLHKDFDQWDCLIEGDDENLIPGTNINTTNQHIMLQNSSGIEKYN
PAFAH2 inh – PAFAH2 (human) inhibition; Q99487; recombinant PAFAH2, FP-rhodamine activity probe, fluorescence polarization; inhibition, % at 3.39 µM; 340,000 tested, 0.99% active; AID 492956;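 active = inhibition above the mean over all tested compounds plus 3 SD, cut at about 30% in these data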;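 also: inhibitors block probe labeling of enzyme so polarization drops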
PAFAH1B3 FP inh – PAFAH1B3 (human) inhibition; Q15102; recombinant PAFAH1B3, FP-rhodamine probe, fluorescence polarization; inhibition, % at 3.39 µM; 340,000 tested, 0.28% active;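 active = inhibition above the screen-wide average of all tested compounds plus 3 SD, cut at about 25% in these data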
Target sequence (Q15102 whole entry, looked up): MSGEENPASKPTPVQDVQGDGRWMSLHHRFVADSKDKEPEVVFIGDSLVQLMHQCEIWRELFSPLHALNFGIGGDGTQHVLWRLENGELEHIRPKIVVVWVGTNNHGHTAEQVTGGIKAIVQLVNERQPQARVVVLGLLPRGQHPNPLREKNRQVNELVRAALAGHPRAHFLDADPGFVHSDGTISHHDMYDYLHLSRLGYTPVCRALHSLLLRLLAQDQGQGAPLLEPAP
HTRA1 inh – HTRA1 (human) protease inhibition | Q92743 | recombinant HTRA1, FP-rhodamine activity-based probe, fluorescence polarization | inhibition, % at 5.96 µM | 340,000 tested, 0.5% active | AID 504803; in the data active = inhibition above about 36%
PAFAH1B2 FP inh – inhibitors of human PAFAH1B2. AID 492953. 340,000 tested, 1.2% active. inhibition, % at 3.39 µM. recombinant PAFAH1B2, FP-rhodamine activity probe, fluorescence polarization. P68402;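 active = inhibition above the mean of all tested compounds plus 3 SD, cut at about 24% in these data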
PAFAH2 FP conf – PAFAH2 (human) inhibition, confirmed; AID 493030; recombinant PAFAH2, FP-rhodamine activity probe, fluorescence polarization; inhibition, % at 3.39 µM; shares compounds with PAFAH2 inh; 2,300 tested, 65% active;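 active = mean inhibition over three repeats above a set limit taken from the earlier primary screen, cut at about 30% in these data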;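 also: inhibitor blocks binding of rhodamine activity probe so polarization falls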
A number is an active result; 0 = inactive; - = no result shown.

SMILES	ABHD4 inh	pPAFAH FP inh	PAFAH2 inh	PAFAH1B3 FP inh	HTRA1 inh	PAFAH1B2 FP inh	PAFAH2 FP conf
O=C(COCc1ccccc1)NC1CCCCN(Cc2cccc(Cl)c2)C1=O (stereo unspecified)	0	-	-	-	-	-	-
COc1ccc(C(=O)Nc2cc(Cl)ccc2OC(=O)c2ccc(OC)cc2)cc1	-	0	45	0	0	0	35
CC(=O)c1cccc(NC(=O)COC(=O)c2ccc3c(c2)OCCO3)c1	0	0	84	0	0	0	71
Cc1cc(C(=O)COC(=O)/C=C/c2cccc(F)c2)c(C)n1C	0	0	0	0	0	0	-
O=C(OCC(=O)c1cccc2ccccc12)c1ccc(CO)cc1	0	0	47.6	0	0	0	0
Cc1ccc(/C=C2/SC(=S)N(CCCC(=O)Nc3cc([N+](=O)[O-])ccc3O)C2=O)cc1	0	0	32	0	0	0	0
CC(C)n1nccc1NC(=O)COC(=O)c1ccc(NC(N)=O)cc1	0	0	65	0	0	0	46
COc1ccc(-n2c(Cc3cccs3)nnc2SCC(=O)Nc2ccc(OCc3ccccc3)cc2)cc1	0	-	-	-	-	-	-
Cc1ccc(/C=C/C(=O)OCC(=O)Nc2cccc(S(=O)(=O)N(C)C)c2)o1	0	0	67	0	0	0	39
O=C(Nc1ccc(N2C(=O)CC3(CCCCC3)C2=O)c(Cl)c1)c1ccccn1	0	-	-	-	-	-	-
O=C(CSc1nnc(-c2ccc(Cl)cc2)n1-c1ccccc1)Nc1ccc(Oc2ccccc2)cc1	0	-	-	-	-	-	-
CCNC(=O)N(C)[C@H]1C[C@H]2c3[nH]c4c(-c5ccccc5)cccc4c3CCN2C(=O)[C@H]1[C@H](C)O	0	-	-	-	-	-	-
Cc1cccc(NC(=O)COC(=O)c2ccc3nc(C)c(C)nc3c2)c1	0	0	71	0	0	0	49
CC(=O)c1ccc(NC(=O)COC(=O)CC2CC3CCC2C3)cc1 (stereo unspecified)	0	0	33.6	0	0	0	0
O=C(COC(=O)c1ccc(F)cc1)NCC1CCCCC1	0	0	77	0	0	0	60
O=C(OCc1nnc(-c2ccc(Br)cc2)o1)c1ccco1	0	0	53.9	0	0	0	42.1
CC(C)N(C(N)=NC(=O)OCc1ccccc1)C(C)C	0	-	-	-	-	-	-
O=C(CSCc1cc(=O)[nH][nH]1)Nc1ccc(F)cc1	0	0	0	0	0	0	-
Cc1c(C)c2ccc(O)c(CN3CCCC3)c2oc1=O	0	0	0	0	0	0	-
Cc1ccsc1C(=O)OCC(=O)NC1CCS(=O)(=O)C1 (stereo unspecified)	0	0	0	0	0	0	-
Cc1cc2ncn(S(=O)(=O)N3CCOCC3)c2cc1C	0	0	0	0	0	0	-
CC1CCCCC1NC(=O)COC(=O)c1cccn1C (stereo unspecified)	0	0	85	0	0	0	68
CCCCCn1c(CN2CCN(C(=O)OCC)CC2)nc2c1c(=O)n(C)c(=O)n2C	0	0	0	0	0	0	-
C/C=C/C(=O)OCC(=O)Nc1ccc(SC(F)F)cc1	0	0	56	0	0	0	48
CC1CCN(C(=O)COC(=O)c2ccc3c(c2)OCO3)CC1	0	0	39	0	0	0	0
SMILES	ABHD4 inh	pPAFAH FP inh	PAFAH2 inh	PAFAH1B3 FP inh	HTRA1 inh	PAFAH1B2 FP inh	PAFAH2 FP conf
Cc1ccc(CSc2nnc(C)c(=O)[nH]2)cc1	0	0	0	0	0	0	-
CC(NC(=O)C12CC3CC(CC(C3)C1)C2)C(=O)NN=Cc1ccc([N+](=O)[O-])o1 (stereo unspecified)	0	0	0	0	0	0	-
COC(=O)c1cc(C(=O)c2cc(Br)ccc2O)coc1=N	0	0	31	0	0	0	0
COc1ccc2nc(NC(=O)Nc3ccccc3OC)sc2c1	0	0	0	0	0	0	-
O=C(NC1CCCCN(Cc2cccc(Cl)c2)C1=O)c1cccc(F)c1 (stereo unspecified)	0	-	-	-	-	-	-
N/C(Cc1ccc(Cl)cc1)=N\OC(=O)C1CCCCC1	0	0	40.5	0	0	0	41.7
CN1C(=O)C(=O)N2C(=C[C@]3(c4c[nH]c5ccccc45)c4ccccc4N[C@H]23)C1=O	0	-	-	-	-	-	-
O=C(COC(=O)Cc1ccccc1F)Nc1ccccc1[N+](=O)[O-]	0	0	0	0	0	0	-
CN(C)S(=O)(=O)c1cccc(NC(=O)COC(=O)/C=C/c2ccco2)c1	0	0	55	0	0	0	47
COc1ccc(-c2cc(=O)oc3cc(OC(C)C(=O)NC(Cc4c[nH]c5ccc(O)cc45)C(=O)O)ccc23)cc1 (stereo unspecified)	0	0	0	0	0	0	-
CN(C)CCNC(=O)c1cc2c(=O)n(C)c3ccccc3c2n1C	0	0	46.8	0	0	0	0
COc1ccc(Nc2nnc(SC(C(=O)Nc3cc(C)ccc3C)c3ccccc3)s2)cc1 (stereo unspecified)	0	0	0	0	0	0	-
Cc1ccsc1C(=O)OCC(=O)NC1CCCCC1C (stereo unspecified)	0	0	86	0	0	0	82
CCN(c1ccccc1)S(=O)(=O)c1ccc(Cl)c(NC(=O)COC(=O)C2CC2C)c1 (stereo unspecified)	0	0	79	0	0	0	76
Cc1ccc(NS(=O)(=O)c2ccc3c(c2)NC(=O)CO3)c(C)c1	0	0	0	0	0	0	-
Cc1ccc(NC(=O)CN2CCN(c3nc(-c4ccccc4)cs3)CC2)cc1C	0	-	-	-	-	-	-
CN(C)c1ccc(NC(=O)CSc2nnc(-c3ccco3)c(-c3ccco3)n2)cc1	0	0	0	0	0	0	-
O=C(COC(=O)c1c(F)cccc1Cl)NC1CCCC1	0	0	37	0	0	0	0
COCCCNC(=O)c1cccc(S(=O)(=O)N2CC3(C)CC2CC(C)(C)C3)c1 (stereo unspecified)	0	0	0	0	0	0	-
CCCNC(=O)COC(=O)/C=C/c1cccc(F)c1	0	0	33	0	0	0	0
O=C(CS(=O)(=O)Cc1ccccc1)Nc1ccccn1	0	0	35.5	0	0	0	0
CCCCCCCCN1C(=O)[C@@H](CC(=O)NCCCN2CCCC2=O)C[C@@]2(C(=O)OC)C1=C[C@H](C(C)C)O[C@@H]2C1CC1	0	-	-	-	-	-	-
CCn1c(SCC(=O)Nc2ccc(S(=O)(=O)Nc3cc(C)nc(C)n3)cc2)nc2sc(C)c(C)c2c1=O	0	-	-	-	-	-	-
COc1cc(N)c(Cl)cc1C(=O)OCC(=O)NC1CCCC1	0	0	48	0	0	0	34
COc1ccc(N2CC(O)=C(c3nc(-c4ccc(F)cc4)cs3)C2=N)cc1OC	0	0	41.3	0	0	0	41.7
CNS(=O)(=O)c1cccc(C(=O)NCC2(N3CCCCC3)CCCCC2)c1	0	0	0	0	0	0	-
CCOc1ccc(NC(=O)COC(=O)c2ccc3c(c2)OCO3)cc1	0	0	64	0	0	0	62
CCN(CC)S(=O)(=O)c1cccc(NC(=O)COC(=O)C2CC3C=CC2C3)c1 (stereo unspecified)	0	0	38	0	0	0	0
CN(C(=O)c1cccc(NC(=O)Cc2ccc(NC(=O)C3CCCN(C(=O)c4ccccc4)C3)cc2)c1)C1CC1 (stereo unspecified)	0	-	-	-	-	-	-
Nc1ccc(C(=O)OCC(=O)Nc2ccc3c(c2)OCO3)cc1[N+](=O)[O-]	0	0	65	0	0	0	49

Source: PubChem (The Scripps Research Institute Molecular Screening Center)
